Assay results as given in ChEMBL document CHEMBL1137670, “First occurrence of an IMP metallo-beta-lactamase in Aeromonas caviae: IMP-19 in an isolate from France” (2007).

Tests used:
[1] = substrate: CO/N=C(\C(=O)N[C@@H]1C(=O)N2C(C(=O)O)=C(COC(N)=O)CS[C@H]12)c1ccco1; assay: (§1) Activity of Aeromonas caviae A324R metallo-beta-lactamase IMP-19 expressed in Escherichia coli DH5alpha by computerized microacidimetric method
In short: (§2)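 IMP-19 purified from sonicated recombinant E. coli DH5alpha(pIP19). Purification: SP Sepharose in 50 mM MES-NaOH pH 6.0 with 0–500 mM NaCl gradient, then 5 mM ZnCl2 and Superose 12 in 20 mM MES-NaOH–100 mM NaCl pH 6.0; purity >97% by SDS-PAGE. Km and kcat measured three times by computerized microacidimetry; variation coefficients at most 10%.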

[2] = substrate: C[C@@H](O)[C@H]1C(=O)N2C(C(=O)O)=C(S[C@@H]3CN[C@H](C(=O)N(C)C)C3)[C@H](C)[C@H]12; assay: as §1; in short: as §2
[3] = substrate: C[C@H]1[C@H](NC(=O)/C(=N\OC(C)(C)C(=O)O)c2csc(N)n2)C(=O)N1S(=O)(=O)O; assay: as §1; in short: as §2
[4] = substrate: CC1(C)S[C@@H]2[C@H](NC(=O)[C@H](C(=O)O)c3ccsc3)C(=O)N2[C@H]1C(=O)O; assay: as §1; in short: as §2
[5] = substrate: CO/N=C(\C(=O)N[C@@H]1C(=O)N2C(C(=O)O)=C(COC(C)=O)CS[C@H]12)c1csc(N)n1; assay: as §1; in short: as §2
[6] = substrate: CC(C)(O/N=C(\C(=O)N[C@@H]1C(=O)N2C(C(=O)[O-])=C(C[n+]3ccccc3)CS[C@H]12)c1csc(N)n1)C(=O)O; assay: as §1; in short: as §2
[7] = substrate: CO/N=C(\C(=O)N[C@@H]1C(=O)N2C(C(=O)[O-])=C(C[n+]3cccc4c3CCC4)CS[C@H]12)c1csc(N)n1; assay: as §1; in short: as §2
[8] = substrate: CO[C@@]1(NC(=O)Cc2cccs2)C(=O)N2C(C(=O)O)=C(COC(N)=O)CS[C@@H]21; assay: as §1; in short: as §2
[9] = substrate: CCN1CCN(C(=O)N[C@@H](C(=O)N[C@@H]2C(=O)N3[C@@H]2SC(C)(C)[C@@H]3C(=O)O)c2ccccc2)C(=O)C1=O; assay: as §1; in short: as §2
[10] = substrate: CC(=O)OCC1=C(C(=O)O)N2C(=O)[C@@H](NC(=O)Cc3cccs3)[C@H]2SC1; assay: as §1; in short: as §2
[11] = substrate: C[C@@H](O)[C@H]1C(=O)N2C(C(=O)O)=C(SCCNC=N)C[C@H]12; assay: as §1; in short: as §2
[12] = substrate: CC1(C)S[C@@H]2[C@H](NC(=O)Cc3ccccc3)C(=O)N2[C@H]1C(=O)O; assay: as §1; in short: as §2
[13] = substrate: CC1(C)S[C@@H]2[C@H](NC(=O)[C@H](N)c3ccc(O)cc3)C(=O)N2[C@H]1C(=O)O; assay: as §1; in short: as §2
[14] = substrate: CO/N=C(\C(=O)N[C@@H]1C(=O)N2C(C(=O)O)=C(COC(N)=O)CS[C@H]12)c1ccco1; assay: (§3) Ratio of Kcat to Km of Aeromonas caviae A324R metallo-beta-lactamase IMP-19 expressed in Escherichia coli DH5alpha by computerized microacidimetric method; in short: as §2
[15] = substrate: C[C@@H](O)[C@H]1C(=O)N2C(C(=O)O)=C(S[C@@H]3CN[C@H](C(=O)N(C)C)C3)[C@H](C)[C@H]12; assay: as §3; in short: as §2
[16] = substrate: CC1(C)S[C@@H]2[C@H](NC(=O)[C@H](C(=O)O)c3ccsc3)C(=O)N2[C@H]1C(=O)O; assay: as §3; in short: as §2
[17] = substrate: CO/N=C(\C(=O)N[C@@H]1C(=O)N2C(C(=O)O)=C(COC(C)=O)CS[C@H]12)c1csc(N)n1; assay: as §3; in short: as §2
[18] = substrate: CC(C)(O/N=C(\C(=O)N[C@@H]1C(=O)N2C(C(=O)[O-])=C(C[n+]3ccccc3)CS[C@H]12)c1csc(N)n1)C(=O)O; assay: as §3; in short: as §2
[19] = substrate: CO/N=C(\C(=O)N[C@@H]1C(=O)N2C(C(=O)[O-])=C(C[n+]3cccc4c3CCC4)CS[C@H]12)c1csc(N)n1; assay: as §3; in short: as §2
[20] = substrate: CO[C@@]1(NC(=O)Cc2cccs2)C(=O)N2C(C(=O)O)=C(COC(N)=O)CS[C@@H]21; assay: as §3; in short: as §2
[21] = substrate: CCN1CCN(C(=O)N[C@@H](C(=O)N[C@@H]2C(=O)N3[C@@H]2SC(C)(C)[C@@H]3C(=O)O)c2ccccc2)C(=O)C1=O; assay: as §3; in short: as §2
[22] = substrate: CC(=O)OCC1=C(C(=O)O)N2C(=O)[C@@H](NC(=O)Cc3cccs3)[C@H]2SC1; assay: as §3; in short: as §2
[23] = substrate: C[C@@H](O)[C@H]1C(=O)N2C(C(=O)O)=C(SCCNC=N)C[C@H]12; assay: as §3; in short: as §2
[24] = substrate: CC1(C)S[C@@H]2[C@H](NC(=O)Cc3ccccc3)C(=O)N2[C@H]1C(=O)O; assay: as §3; in short: as §2
[25] = substrate: CC1(C)S[C@@H]2[C@H](NC(=O)[C@H](N)c3ccc(O)cc3)C(=O)N2[C@H]1C(=O)O; assay: as §3; in short: as §2

B1: IMP-19 (Aeromonas caviae), A8QUY6 (protein)
chain: MKKLFVLCVCFLCSITAAGAALPDLKIEKLEEGVYVHTSFEEVNGWGVVSKHGLVVLVNTDAYLIDTPFTATDTEKLVNWFVERGYKIKGTISSHFHSDSTGGIEWLNSQSIPTYASELTNELLKKDGKVQAKNSFSGVSYWLVKNKIEVFYPGPGHTQDNVVVWLPEKKILFGGCFVKPDGLGNLGDANLEAWPKSAKILMSKYVKAKLVVSSHSEIGDASLLKRTWEQAVKGLNESKKPSQPSN
With B1 the Km [1] was 95 µM, the kcat [1] was 16.4 s⁻¹ and the Km [2] was 7 µM. For the same protein, the kcat [2] was 1 s⁻¹, the kcat [3] was < 0.1 s⁻¹ and the Km [4] was 140 µM. It also gave a kcat [4] of 683 s⁻¹, a Km [5] of 61 µM and a kcat [5] of 20.1 s⁻¹. The Km [6] was 20 µM, the kcat [6] was 6.4 s⁻¹ and the Km [7] was 48 µM. The kcat [7] was 14.3 s⁻¹, the Km [8] was 33 µM and the kcat [8] was 9.7 s⁻¹. The Km [9] was 148 µM, the kcat [9] was 41.2 s⁻¹ and the Km [10] was 76 µM. The kcat [10] was 11 s⁻¹, the Km [11] was 100 µM and the kcat [11] was 26.5 s⁻¹. The Km [12] was 206 µM, the kcat [12] was 1010 s⁻¹ and the Km [13] was 207 µM. The kcat [13] was 456 s⁻¹, the kcat/Km [14] was 0.17 and the kcat/Km [15] was 0.14. For the same protein, the kcat/Km [16] was 4.88, the kcat/Km [17] was 0.33 and the kcat/Km [18] was 0.32. The kcat/Km [19] was 0.3, the kcat/Km [20] was 0.29 and the kcat/Km [21] was 0.28. For the same protein, the kcat/Km [22] was 0.14, the kcat/Km [23] was 0.26 and the kcat/Km [24] was 4.91. The kcat/Km [25] was 2.2.
